This is an account of results in publication PMC4894821 (ACS chemical biology, 2015).

The target in assay [1] is T1, Human NTH1 (Homo sapiens, UniProt P78549).
T1 sequence (P78549 23-304): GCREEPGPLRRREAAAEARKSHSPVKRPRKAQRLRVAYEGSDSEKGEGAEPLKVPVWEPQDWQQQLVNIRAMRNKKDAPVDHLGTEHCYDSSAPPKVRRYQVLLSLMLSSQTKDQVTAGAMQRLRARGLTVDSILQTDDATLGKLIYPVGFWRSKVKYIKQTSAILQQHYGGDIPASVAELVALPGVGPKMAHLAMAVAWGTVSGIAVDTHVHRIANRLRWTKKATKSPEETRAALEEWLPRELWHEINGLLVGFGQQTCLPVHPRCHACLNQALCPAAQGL
Description: Fluorescence-based NTH1 activity assay. Format: biochemical. The conditions noted are these: read-out: NTH1 % activity with 50 μM inhibitor.

Assay [2] concerns the target Human NEIL1 (Homo sapiens, UniProt Q96FI4). Description: Fluorescence-based NEIL1 activity assay. Format: biochemical. Particulars: read-out: NEIL1 % activity with 50 μM inhibitor.
The target in assay [3] is T2, OGG1 (Homo sapiens, UniProt O15527). Description: Sodium cyanoborohydride trapping assay. The conditions noted are these: 10 μM inhibitor, 1 mM NaBH3CN. The class given is biochemical.
The target in assay [4] is T2, OGG1. Description: Gel-based OGG1 cleavage assay. The class given is biochemical. Particulars: eight concentrations up to 25 μM.
Assay [5] deals with T2, OGG1. Description: OGG1 AP lyase activity on AP site-containing substrate. Particulars: 10 μM compound, compared with no inhibitor control. Format: biochemical. An outline of the steps: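 AP-site substrate made by treating U-containing duplex with Udg, 37 °C, 2 h. OGG1 (62.5 nM stock) mixed with 10 μM compound or buffer, then substrate (50 nM stock) added. Incubated 30 min at 37 °C, quenched with formamide, resolved on 15% polyacrylamide/8 M urea gel. Percent cleavage vs no-inhibitor control; three independent experiments.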

Assay [6] addresses T2, OGG1. Description: Gel shift assay. The class given is binding. The conditions noted are these: 50 μM inhibitor or ATA, 4 °C. An outline of the steps:
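EMSA on ice with precooled reagents. OGG1 (125 nM stock) pre-incubated 5–10 min with 50 μM inhibitor, ATA or buffer. Added 8-oxo-Gua, AP-site or U-containing fluorescent duplex (50 nM stock), held 5 min. Quenched with cold 30% glycerol; run on 8% native gel with 30% glycerol, 4 °C, 1 h, 75 V. Percent bound vs no-inhibitor control; three independent experiments.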
(In general: In EMSA bound probe runs differently from free probe, usually more slowly.)

The test system of assay [7] is AP-containing substrate. Description: Protection of AP-containing substrate against NaOH-mediated strand cleavage.

T2 sequence (O15527 whole entry): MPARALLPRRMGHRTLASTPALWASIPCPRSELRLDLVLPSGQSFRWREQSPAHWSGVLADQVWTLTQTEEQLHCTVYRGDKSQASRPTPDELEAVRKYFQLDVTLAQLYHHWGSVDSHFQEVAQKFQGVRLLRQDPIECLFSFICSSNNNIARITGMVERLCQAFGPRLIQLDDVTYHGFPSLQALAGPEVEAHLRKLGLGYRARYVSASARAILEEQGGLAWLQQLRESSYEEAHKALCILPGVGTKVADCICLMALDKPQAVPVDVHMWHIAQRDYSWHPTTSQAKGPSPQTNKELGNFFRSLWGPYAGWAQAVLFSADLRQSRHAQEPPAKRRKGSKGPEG
Human NEIL1, sequence (Q96FI4 whole entry): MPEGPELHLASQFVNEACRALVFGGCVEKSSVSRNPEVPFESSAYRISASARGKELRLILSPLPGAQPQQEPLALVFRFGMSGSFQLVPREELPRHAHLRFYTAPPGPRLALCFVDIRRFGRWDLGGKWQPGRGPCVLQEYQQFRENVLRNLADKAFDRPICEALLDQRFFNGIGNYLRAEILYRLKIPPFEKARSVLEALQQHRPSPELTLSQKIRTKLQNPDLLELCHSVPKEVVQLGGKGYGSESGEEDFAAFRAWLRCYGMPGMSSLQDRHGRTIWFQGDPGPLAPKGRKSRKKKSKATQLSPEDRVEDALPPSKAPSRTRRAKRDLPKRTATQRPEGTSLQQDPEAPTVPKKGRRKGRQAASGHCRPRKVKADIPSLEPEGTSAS

For the molecule `NNC(=O)c1ccncc1` [Isoniazid (INH), isoniazid], the values for the activity at 50 µM in assay [1] and in assay [2] were 98% and 80.6%, respectively. Besides, the “trapping of OGG1 on 8-oxo-Gua- and AP site-containing substrates (Schiff base formation)” value in assay [3] is given as “no effect”. Besides, the “inhibition of OGG1 (gel-based strand cleavage)” value in assay [4] is reported as “no inhibition”. In addition, the “OGG1-induced cleavage of an AP site (lyase activity)” value in assay [5] is recorded as “no effect”.
On to `O=C(O)C1=CC(=C(c2ccc(O)c(C(=O)O)c2)c2ccc(O)c(C(=O)O)c2)C=CC1=O` [aurintricarboxylic acid (ATA), aurintricarboxylic acid], for which the “OGG1 binding to 8-oxo-Gua substrate” value in assay [6] is “abrogated”.
On to `NNc1nncc2ccccc12` [hydralazine], for which the “protection against NaOH-mediated (alkaline-induced) strand cleavage” value in assay [7] is 63%.
In the case of `Cc1cc(C(=O)NNCc2ccccc2)no1` [isocarboxazid (ICD), isocarboxazid], the “OGG1-induced cleavage of an AP site (lyase activity)” value in assay [5] is recorded as “no effect”.
